Measured values taken from ChEMBL document CHEMBL1157424, “Alisiaquinones and alisiaquinol, dual inhibitors of Plasmodium falciparum enzyme targets from a New Caledonian deep water sponge” (J Nat Prod, 2008).
Activity calls are given as the source filed them. No cut-off for these calls is given here.

What was measured:
Plasmodium falciparum [1] = assay: Inhibition of Plasmodium falciparum Pfnek1 at 50 uM
Outline: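 Kinase reaction in 20 mM Tris/HCl pH 7.5 with 20 mM MgCl2, 2 mM MnCl2, 0.25 µCi [γ-33P]ATP and 5 µg myelin basic protein as substrate. Compounds were tested at 50, 5 and 1 µM with equal DMSO in all reactions. Reactions were stopped in Laemmli buffer and run on SDS gel. Gels were Coomassie-stained, dried, autoradiographed and quantified by phosphorimaging as % remaining activity.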

Plasmodium falciparum [2] = assay: Inhibition of Plasmodium falciparum Pfnek1 at 1 uM
Outline: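 Compounds were tested at 50, 5 and 1 µM with equal DMSO in all reactions. Reactions were stopped with Laemmli buffer and run on SDS-PAGE. Remaining activity (%) was quantified by autoradiography and phosphorimaging; no IC50 was determined.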

[3] = Selectivity index ratio of IC50 for human MCF7 cells to IC50 for chloroquine-sensitive Plasmodium falciparum F32; format: functional
Outline: (§1)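 The ratio compares the MCF-7 IC50 with the parasite IC50. MCF-7 cells were grown in DMEM with 2 mM L-glutamine and 10% FCS at 37 °C, 5% CO2, and used in exponential growth. They were seeded at 200 000 cells/mL; after 24 h, compounds were added at 0.01–100 µg/mL. Viability was read by [3H]hypoxanthine incorporation and IC50 taken graphically from the curves. Parasite IC50s came from the [3H]hypoxanthine incorporation assay on synchronized cultures.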

Plasmodium falciparum [4] = assay: Antiplasmodial activity against chloroquine-sensitive Plasmodium falciparum F32 by [3H]hypoxanthine uptake; format: functional, organism-based
Outline: (§2)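 Parasites kept in continuous culture per Trager and Jensen (modified) and synchronized every 48 h by 5% D-sorbitol lysis. Growth was read as [3H]hypoxanthine incorporation by the modified Desjardins method.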

Plasmodium falciparum [5] = assay: Antiplasmodial activity against chloroquine-resistant Plasmodium falciparum FcB1 by [3H]hypoxanthine uptake; format: functional, organism-based; outline: as §2
Plasmodium falciparum [6] = assay: Antiplasmodial activity against chloroquine-resistant Plasmodium falciparum FcM29 by [3H]hypoxanthine uptake; format: functional, organism-based; outline: as §2
MCF7 = assay: Cytotoxicity against human MCF7 cells assessed as [3H]hypoxanthine incorporation; format: cell-based
Outline: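 MCF-7 cells were grown in DMEM with 2 mM L-glutamine and 10% FCS at 37 °C, 5% CO2. Exponential-phase cells were trypsinized and seeded at 200 000 cells/mL. After 24 h, the medium was replaced with fresh medium containing compound at 0.01–100 µg/mL. Viability was read by [3H]hypoxanthine incorporation, and IC50 was taken graphically from dose-response curves.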

[7] = Toxicity in Plasmodium vinckei petteri infected CD mice (Mus musculus) assessed as mortality at 5 mg/kg/day, intraperitoneally measured on day 1; format: organism-based; design: route intraperitoneal; details: in vivo, ip, read-out: INH
Outline: (§3)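 4-day suppressive test in female CD mice (20 ± 2 g) infected on day 0 with 10^6 parasitized red cells in RPMI. Groups of five were dosed intraperitoneally on days 0–3 at 5 or 20 mg/kg; reference dosing was 1 or 10 mg/kg, with RPMI-alone controls. Parasitaemia was counted on day-4 Giemsa tail-blood smears. Survival was followed for three additional weeks.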

[8] = test system: Plasmodium vinckei petteri; assay: Antiplasmodial activity as reduced parasitaemia at day 5 in Plasmodium vinckei petteri infected CD mice (Mus musculus) at 5 mg/kg/day intraperitoneal dose; format: functional; details: ip, 120 h
Outline: (§4)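 Four-day suppressive test in female CD mice (20 ± 2 g), each infected on day 0 with 10^6 P. vinckei petteri-parasitized erythrocytes in RPMI. Groups of five received ip doses on days 0–3. Controls got RPMI alone. Parasitaemia was counted on Giemsa-stained tail-blood smears (≥5000 erythrocytes). % inhibition = (control − treated)/control × 100.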

[9] = Selectivity index ratio of IC50 for human MCF7 cells to IC50 for chloroquine-resistant Plasmodium falciparum FcB1; format: functional; outline: as §1
[10] = Toxicity in Plasmodium vinckei petteri infected CD mice (Mus musculus) assessed as mortality at 20 mg/kg/day, intraperitoneally measured on day 1; format: organism-based; design: route intraperitoneal; details: in vivo, ip, read-out: INH; outline: as §3
[11] = Toxicity in Plasmodium vinckei petteri infected CD mice (Mus musculus) assessed as mortality at 20 mg/kg/day, intraperitoneally measured on day 5; format: organism-based; design: route intraperitoneal; details: in vivo, ip, read-out: INH; outline: as §3
[12] = Selectivity index ratio of IC50 for human MCF7 cells to IC50 for chloroquine-resistant Plasmodium falciparum FcM29; format: functional; outline: as §1
[13] = Toxicity in Plasmodium vinckei petteri infected CD mice (Mus musculus) assessed as mortality at 20 mg/kg/day, intraperitoneally measured on day 15; format: organism-based; design: route intraperitoneal; details: in vivo, ip, read-out: INH; outline: as §3
[14] = Toxicity in Plasmodium vinckei petteri infected CD mice (Mus musculus) assessed as mortality at 5 mg/kg/day, […] measured on day 5; format: organism-based; details: in vivo, read-out: INH
[15] = Toxicity in Plasmodium vinckei petteri infected CD mice (Mus musculus) assessed as mortality at 5 mg/kg/day, intraperitoneally measured on day 15; format: organism-based; design: route intraperitoneal; details: in vivo, ip, read-out: INH; outline: as §3
[16] = test system: Plasmodium vinckei petteri; assay: Antiplasmodial activity as reduced parasitaemia at day 5 in Plasmodium vinckei petteri infected CD mice (Mus musculus) at 20 mg/kg/day intraperitoneal dose; format: functional; details: ip, 120 h; outline: as §4
[17] = Toxicity in Plasmodium vinckei petteri infected CD mice (Mus musculus) assessed as mortality at 1 mg/kg/day, intraperitoneally measured on day 1; format: organism-based; design: route intraperitoneal; details: in vivo, ip, read-out: INH; outline: as §3
[18] = Toxicity in Plasmodium vinckei petteri infected CD mice (Mus musculus) assessed as mortality at 1 mg/kg/day, intraperitoneally measured on day 5; format: organism-based; design: route intraperitoneal; details: in vivo, ip, read-out: INH; outline: as §3
[19] = Toxicity in Plasmodium vinckei petteri infected CD mice (Mus musculus) assessed as mortality at 10 mg/kg/day, intraperitoneally measured on day 15; format: organism-based; design: route intraperitoneal; details: in vivo, ip, read-out: INH; outline: as §3
[20] = Toxicity in Plasmodium vinckei petteri infected CD mice (Mus musculus) assessed as mortality at 1 mg/kg/day, intraperitoneally measured on day 15; format: organism-based; design: route intraperitoneal; details: in vivo, ip, read-out: INH; outline: as §3
[21] = Toxicity in Plasmodium vinckei petteri infected CD mice (Mus musculus) assessed as mortality at 10 mg/kg/day, intraperitoneally measured on day 1; format: organism-based; design: route intraperitoneal; details: in vivo, ip, read-out: INH; outline: as §3
[22] = test system: Plasmodium vinckei petteri; assay: Antiplasmodial activity as reduced parasitaemia at day 5 in Plasmodium vinckei petteri infected CD mice (Mus musculus) at 10 mg/kg/day intraperitoneal dose; format: functional; details: ip, 120 h; outline: as §4
[23] = test system: Plasmodium vinckei petteri; assay: Antiplasmodial activity as reduced parasitaemia at day 5 in Plasmodium vinckei petteri infected CD mice (Mus musculus) at 1 mg/kg/day intraperitoneal dose; format: functional; details: ip, 120 h; outline: as §4
[24] = Toxicity in Plasmodium vinckei petteri infected CD mice (Mus musculus) assessed as mortality at 10 mg/kg/day, intraperitoneally measured on day 5; format: organism-based; design: route intraperitoneal; details: in vivo, ip, read-out: INH; outline: as §3

C[C@@]12CCC[C@]3(C)c4cc5c(O)ccc(O)c5cc4C(=O)[C@](O)(OC1)[C@H]23 [ALISIAQUINOL]
Activity (Plasmodium falciparum [1]): Active
inhibition (Plasmodium falciparum [2]): 49%
Ratio IC50 [3]: <1
IC50 (Plasmodium falciparum [4]): 9.9 µM
IC50 (Plasmodium falciparum [5]): 6.4 µM
IC50 (Plasmodium falciparum [6]): 7.9 µM
IC50 (MCF7): 1.7 µM

C[C@@]12CCC[C@]3(C)c4cc5c(cc4C(=O)[C@](O)(OC1)[C@H]23)C(=O)C=CC5=O [ALISIAQUINONE A]
mortality [7]: 0%
Activity (Plasmodium falciparum [1]): Active
inhibition in vivo at 5 mg/kg/day [8]: 63%
Ratio IC50 [9]: 5
inhibition (Plasmodium falciparum [2]): 41%
mortality [10]: 100%
mortality [11]: 100%
Ratio IC50 [3]: 4
Ratio IC50 [12]: 4
IC50 (Plasmodium falciparum [4]): 9.1 µM
mortality [13]: 100%
IC50 (Plasmodium falciparum [5]): 7.4 µM
mortality [14]: 0%
mortality [15]: 40%
IC50 (Plasmodium falciparum [6]): 8.5 µM
IC50 (MCF7): 36 µM

COC1=CC(=O)c2cc3c(cc2C1=O)C(=O)[C@]1(O)OC[C@@]2(C)CCC[C@@]3(C)[C@@H]21 [ALISIAQUINONE B]
Ratio IC50 [3]: <1
IC50 (Plasmodium falciparum [4]): 7.1 µM
IC50 (Plasmodium falciparum [5]): 8.4 µM
IC50 (Plasmodium falciparum [6]): 2.6 µM
IC50 (MCF7): 0.8 µM

C[C@@]12CCC[C@]3(C)c4cc5c(cc4C(=O)[C@](O)(OC1)[C@H]23)C(=O)C1=C(NCCS1(=O)=O)C5=O [ALISIAQUINONE C]
mortality [7]: 0%
inhibition in vivo at 5 mg/kg/day [8]: 36%
Ratio IC50 [9]: 200
Activity (Plasmodium falciparum [2]): inactive
mortality [10]: 60%
inhibition in vivo at 20 mg/kg/day [16]: 42%
mortality [11]: 80%
Ratio IC50 [3]: 270
Ratio IC50 [12]: 500
IC50 (Plasmodium falciparum [4]): 0.15 µM
mortality [13]: 100%
IC50 (Plasmodium falciparum [5]): 0.21 µM
mortality [14]: 0%
mortality [15]: 60%
IC50 (Plasmodium falciparum [6]): 0.08 µM
IC50 (MCF7): 41 µM

CCN(CC)CCCC(C)Nc1ccnc2cc(Cl)ccc12 (stereo not drawn) [CHLOROQUINE]
mortality [17]: 0%
mortality [18]: 0%
mortality [19]: 0%
mortality [20]: 100%
mortality [21]: 0%
inhibition in vivo at 10 mg/kg/day [22]: 100%
inhibition in vivo at 1 mg/kg/day [23]: 0%
mortality [24]: 0%
IC50 (MCF7): 12 µM
